Our source for the IC50 values is ChEMBL document CHEMBL5104204, “Synthesis and in vitro anticancer evaluation of novel flavonoid-based amide derivatives as regulators of the PI3K/AKT signal pathway for TNBC treatment” (RSC Med Chem, 2022).

What all share (assay type): functional, cell-based
The subject of one test is MCF7. In words: Antitumor activity against human MCF7 cells assessed as inhibit cell proliferation incubated for 72 hrs by CCK-8 assay. The following applies: MCF7, 72 h. In outline:
(§1)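 CCK8 viability readout. Culture media: HCC1937, A549, HeLa and GTL-16 in RPMI 1640; MDA-MB-231, MCF-7 and HepG2 in high-glucose DMEM; all with 10% FBS and penicillin/streptomycin, 37 °C, 5% CO2. 4×10^3–6×10^3 cells/well, 24 h, then compounds in serum-free medium, 72 h at 37 °C. 10% CCK8, 2 h, OD 450/630 nm. Five wells per group; IC50 from inhibition rate; three independent experiments, mean ± SD.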
Background: Tetrazolium dyes change colour on reduction, which living cells bring about.

For another test, the system named is MDA-MB-231. In words: Antitumor activity against human MDA-MB-231 cells assessed as inhibit cell proliferation incubated for 72 hrs by CCK-8 assay. The following applies: MDA-MB-231, 72 h. In outline: as §1
Another test has as its system HCC1937. The test is described as follows: Antitumor activity against human HCC1937 cells assessed as inhibit cell proliferation incubated for 72 hrs by CCK-8 assay. The following applies: HCC1937, 72 h. In outline:
as §1

For the next test, the system named is HeLa. The test is described as follows: Antitumor activity against human HeLa cells assessed as inhibit cell proliferation incubated for 72 hrs by CCK-8 assay. An outline of the steps:
as §1

The next test has as its system A549. In words: Antitumor activity against human A549 cells assessed as inhibit cell proliferation incubated for 72 hrs by CCK-8 assay. The following applies: A549, 72 h. An outline of the steps: as §1
In another test the test system is HepG2. The test is described as follows: Antitumor activity against human HepG2 cells assessed as inhibit cell proliferation incubated for 72 hrs by CCK-8 assay. The following applies: HepG2, 72 h. In outline: as §1
Another test concerns GTL 16 cell line. The test is described as follows: Antitumor activity against human GTL 16 cell line assessed as inhibit cell proliferation incubated for 72 hrs by CCK-8 assay. The following applies: GTL 16, 72 h. In outline:
as §1

Each structure is given as a SMILES string. pIC50: −log10 of the molar value.

What is called pIC50 is the negative decadic logarithm of the IC50, by convention in mol/L. For `COc1cc(OC)cc(C(=O)Nc2cccc(-c3oc4cc(-c5ccc(F)cc5)ccc4c(=O)c3O)c2)c1`, the pIC50 is 5.46 with MCF7; 5.39 with MDA-MB-231; 5.20 with HCC1937; 5.57 in the test on HeLa; 5.62 with A549; 4.63 in the test on HepG2. In addition, the pIC50 with GTL 16 cell line was 4.71.

Take `O=c1[nH]cc(F)c(=O)[nH]1` [FLUOROURACIL]: the pIC50 was 5.35 in the test on MCF7; 5.11 in the test with MDA-MB-231; 4.59 with HCC1937; 5.71 in the test with HeLa; 5.58 in the test on A549; 5.54 in the test with HepG2. Also, the pIC50 with GTL 16 cell line was 6.08.

On to `N#Cc1ccc(C(=O)Nc2cccc(-c3oc4cc(-c5ccc(F)cc5)ccc4c(=O)c3O)c2)cc1`, for which the negative-log IC50 (pIC50) with MCF7 is 5.58; in the test on MDA-MB-231 it was 4.94; with HCC1937, 5.52; in the test with HeLa it was 4.63; in the test with A549, 5.63; in the test on HepG2 it was 5.15. For the same molecule, the pIC50 in the test with GTL 16 cell line is 4.50.

For the molecule `COc1cccc(C(=O)Nc2cccc(-c3oc4cc(-c5ccc(F)cc5)ccc4c(=O)c3O)c2)c1`, the pIC50 in the test with MCF7 is 4.82; in the test on MDA-MB-231, 5.04; in the test on HCC1937, 4.72; in the test on HeLa it was 5.25; with A549, 4.97; in the test on HepG2, 5.00. In addition, in the test on GTL 16 cell line, the pIC50 is 4.90.

Consider `O=C(Nc1cccc(-c2oc3cc(-c4ccc(F)cc4)ccc3c(=O)c2O)c1)c1cc(F)cc(F)c1`, for which the pIC50 with MCF7 is 5.60; in the test with MDA-MB-231, 5.61; with HCC1937, 5.68; with HeLa it was 5.47; in the test on A549, 5.12; in the test on HepG2, 5.30. For the same molecule, the pIC50 with GTL 16 cell line was 5.13.

As to `O=C(Nc1cccc(-c2oc3cc(-c4ccc(F)cc4)ccc3c(=O)c2O)c1)c1ccc(Br)cc1`, the pIC50 in the test on MCF7 is 4.62; in the test on MDA-MB-231 it was 4.60; in the test with HCC1937, 5.06; in the test on HeLa, 5.01; in the test with A549, 4.87; in the test with HepG2, 4.86. In addition, the pIC50 in the test on GTL 16 cell line is 4.59.

In the case of `O=C(Nc1cccc(-c2oc3cc(-c4ccc(F)cc4)ccc3c(=O)c2O)c1)c1cccc(F)c1`, the pIC50 in the test on MCF7 is 5.24; in the test on MDA-MB-231, 5.60; in the test on HCC1937, 5.18; in the test on HeLa, 5.06; in the test with A549 it was 4.81; with HepG2, 4.81. The pIC50 in the test on GTL 16 cell line was 4.80.

Regarding `O=C(Nc1cccc(-c2oc3cc(-c4ccc(F)cc4)ccc3c(=O)c2O)c1)c1ccc(Br)cc1F`, the results for the pIC50 with A549 and with HepG2 were 4.34 and under 4.00, respectively.

As for `O=C(Nc1cccc(-c2oc3cc(-c4ccc(F)cc4)ccc3c(=O)c2O)c1)c1ccc([N+](=O)[O-])cc1`, the pIC50 in the test with MCF7 was 5.40; in the test on MDA-MB-231, 4.83; in the test with HCC1937, 5.25; with HeLa, 4.91; in the test on A549, 5.61; in the test with HepG2, 5.73. For the same molecule, the pIC50 in the test on GTL 16 cell line is 4.74.

For the molecule `COc1ccccc1C(=O)Nc1cccc(-c2oc3cc(-c4ccc(F)cc4)ccc3c(=O)c2O)c1`, the pIC50 was 5.68 in the test on MCF7; 5.29 in the test with MDA-MB-231; 5.04 in the test with HCC1937; 4.85 with HeLa; 4.93 with A549; 4.84 in the test on HepG2. Moreover, in the test on GTL 16 cell line, the pIC50 is 5.20.

`Cc1ccccc1C(=O)Nc1cccc(-c2oc3cc(-c4ccc(F)cc4)ccc3c(=O)c2O)c1`: the pIC50 in the test with MCF7 is 5.64; in the test on MDA-MB-231, 5.31; with HCC1937, 5.00; in the test with HeLa, 4.93; in the test on A549 it was 4.76; in the test on HepG2 it was 4.71. Besides, in the test with GTL 16 cell line, the pIC50 is 4.61.

Consider `O=C(Nc1cccc(-c2oc3cc(-c4ccc(F)cc4)ccc3c(=O)c2O)c1)c1ccccc1F`, for which the pIC50 with MCF7 is 5.12; in the test on MDA-MB-231, 5.14; with HCC1937, 4.97; in the test with HeLa, 5.25; in the test on A549 it was 5.36; in the test with HepG2, 4.99. Further, the pIC50 in the test on GTL 16 cell line was 4.76.

Take `CCc1ccc(C(=O)Nc2cccc(-c3oc4cc(-c5ccc(F)cc5)ccc4c(=O)c3O)c2)cc1`: the pIC50 in the test with MCF7 was 4.64; in the test on MDA-MB-231, 5.04; with HCC1937 it was 4.88; in the test on HeLa, 4.68; in the test on A549, 4.73; in the test with HepG2 it was 4.69. Also, the pIC50 in the test on GTL 16 cell line is 4.61.

For the molecule `Cc1cccc(C(=O)Nc2cccc(-c3oc4cc(-c5ccc(F)cc5)ccc4c(=O)c3O)c2)c1`, the pIC50 in the test on MCF7 is 5.11; with MDA-MB-231, 5.55; with HCC1937, 5.10; with HeLa it was 5.18; in the test with A549, 4.78; in the test with HepG2, 4.87. For the same molecule, the pIC50 in the test on GTL 16 cell line was 4.96.

For `COc1ccc(C(=O)Nc2cccc(-c3oc4cc(-c5ccc(F)cc5)ccc4c(=O)c3O)c2)c(F)c1`, the pIC50 in the test on MCF7 is 4.70; with MDA-MB-231 it was 4.76; in the test on HCC1937, 4.61; with HeLa, 4.79; in the test on A549, 4.40; in the test with HepG2, 4.34. For the same molecule, the pIC50 in the test with GTL 16 cell line was 4.82.

Consider `O=C(Nc1cccc(-c2oc3cc(-c4ccc(F)cc4)ccc3c(=O)c2O)c1)c1ccc(C(F)(F)F)cc1`, for which the pIC50 in the test on MCF7 was 4.49; in the test on MDA-MB-231 it was 4.53; in the test with HCC1937, 5.13; in the test on HeLa, 4.76; in the test on A549, 4.71; in the test on HepG2, 4.37. In the test on GTL 16 cell line, the pIC50 was 4.48.

As for `Cc1cc(C(=O)Nc2cccc(-c3oc4cc(-c5ccc(F)cc5)ccc4c(=O)c3O)c2)ccc1F`, the pIC50 with MCF7 was 5.11; with MDA-MB-231, 5.13; in the test with HCC1937, 5.27; in the test on HeLa, 4.72; with A549, 4.94; in the test on HepG2, 5.02. The pIC50 with GTL 16 cell line is 4.92.

For `Cc1cc(C)cc(C(=O)Nc2cccc(-c3oc4cc(-c5ccc(F)cc5)ccc4c(=O)c3O)c2)c1`, the pIC50 in the test with MCF7 is 4.69; in the test on MDA-MB-231, 4.92; with HCC1937 it was 5.31; with HeLa it was 5.26; in the test on A549 it was 5.43; in the test with HepG2, 4.87. In addition, the pIC50 in the test on GTL 16 cell line was 4.87.

As to `CCCc1ccc(C(=O)Nc2cccc(-c3oc4cc(-c5ccc(F)cc5)ccc4c(=O)c3O)c2)cc1`, the negative logarithm of the IC50 (pIC50) with MCF7 is 4.43; with MDA-MB-231, 4.49; with HCC1937, 4.81; in the test on HeLa it was 5.06; in the test with A549 it was 4.32; in the test with HepG2, 4.29. Besides, the pIC50 in the test with GTL 16 cell line was 4.69.

For `O=C(Nc1cccc(-c2oc3cc(-c4ccc(F)cc4)ccc3c(=O)c2O)c1)c1ccc(-c2ccccc2)cc1`, the pIC50 in the test on MCF7 was 4.41; in the test with MDA-MB-231, 4.20; in the test with HCC1937, 4.36; in the test on HeLa, under 4.00; in the test with A549, under 4.00; in the test with HepG2 it was 4.05.

On to `O=C(Nc1cccc(-c2oc3cc(-c4ccc(F)cc4)ccc3c(=O)c2O)c1)c1cnc(Cl)nc1Cl`, for which the pIC50 in the test on A549 and in the test with HepG2 was under 4.00 each time.

As for `COc1ccc(C(=O)Nc2cccc(-c3oc4cc(-c5ccc(F)cc5)ccc4c(=O)c3O)c2)cc1`, the pIC50 is 5.20 with MCF7; 4.78 in the test on MDA-MB-231; 5.26 in the test with HCC1937; 5.32 with HeLa; 5.06 with A549; 5.07 with HepG2. Also, in the test on GTL 16 cell line, the pIC50 is 4.68.

Consider `O=C(Nc1cccc(-c2oc3cc(-c4ccc(F)cc4)ccc3c(=O)c2O)c1)c1ccc(F)cc1F`, for which the pIC50 in the test with MCF7 was 4.87; with MDA-MB-231, 4.95; in the test with HCC1937, 5.16; in the test on HeLa, 4.97; in the test on A549, 4.69; in the test on HepG2 it was 4.58. For the same molecule, the pIC50 in the test on GTL 16 cell line was 5.02.

Turning to `Cc1ccc(C(=O)Nc2cccc(-c3oc4cc(-c5ccc(F)cc5)ccc4c(=O)c3O)c2)cc1`, the pIC50 was 5.62 in the test on MCF7; 5.36 in the test with MDA-MB-231; 5.15 in the test with HCC1937; 5.21 in the test with HeLa; 5.16 in the test with A549; 5.63 in the test with HepG2. Also, the pIC50 in the test with GTL 16 cell line was 4.89.

Consider `O=C(Nc1cccc(-c2oc3cc(-c4ccc(F)cc4)ccc3c(=O)c2O)c1)c1ccc(Cl)cc1`, for which the pIC50 with MCF7 was 5.33; in the test with MDA-MB-231 it was 4.89; in the test on HCC1937, 5.39; in the test with HeLa it was 5.44; in the test on A549 it was 4.97; in the test on HepG2, 4.96. In addition, in the test with GTL 16 cell line, the pIC50 is 5.04.

Regarding `O=C(Nc1cccc(-c2oc3cc(-c4ccc(F)cc4)ccc3c(=O)c2O)c1)c1ccc(F)cc1`, the negative logarithm of the IC50 (pIC50) in the test on MCF7 is 5.07; in the test with MDA-MB-231 it was 4.80; with HCC1937 it was 4.85; in the test with HeLa, 5.27; in the test on A549, 5.16; with HepG2, 5.03. In the test with GTL 16 cell line, the pIC50 was 4.83.
